According to ChEMBL document CHEMBL4007404, “Identification of High-Potency Human TLR8 and Dual TLR7/TLR8 Agonists in Pyrimidine-2,4-diamines” (J Med Chem, 2017):
The source made the active and inactive calls. No cut-off for these calls is given here.

What was measured:
Assay type in all cases: cell-based
Toll-like receptor 8 = target: T1, Toll-like receptor 8 (Homo sapiens, UniProt Q9NR97); experiment: Agonist activity at human TLR8 expressed in HEK293 cells co-expressing secreted alkaline phosphatase assessed as induction of NF-kappaB/AP-1 promoter activity by measuring increase in secreted alkaline phosphatase level by spectrophotometric method
T1 sequence (Q9NR97 whole entry): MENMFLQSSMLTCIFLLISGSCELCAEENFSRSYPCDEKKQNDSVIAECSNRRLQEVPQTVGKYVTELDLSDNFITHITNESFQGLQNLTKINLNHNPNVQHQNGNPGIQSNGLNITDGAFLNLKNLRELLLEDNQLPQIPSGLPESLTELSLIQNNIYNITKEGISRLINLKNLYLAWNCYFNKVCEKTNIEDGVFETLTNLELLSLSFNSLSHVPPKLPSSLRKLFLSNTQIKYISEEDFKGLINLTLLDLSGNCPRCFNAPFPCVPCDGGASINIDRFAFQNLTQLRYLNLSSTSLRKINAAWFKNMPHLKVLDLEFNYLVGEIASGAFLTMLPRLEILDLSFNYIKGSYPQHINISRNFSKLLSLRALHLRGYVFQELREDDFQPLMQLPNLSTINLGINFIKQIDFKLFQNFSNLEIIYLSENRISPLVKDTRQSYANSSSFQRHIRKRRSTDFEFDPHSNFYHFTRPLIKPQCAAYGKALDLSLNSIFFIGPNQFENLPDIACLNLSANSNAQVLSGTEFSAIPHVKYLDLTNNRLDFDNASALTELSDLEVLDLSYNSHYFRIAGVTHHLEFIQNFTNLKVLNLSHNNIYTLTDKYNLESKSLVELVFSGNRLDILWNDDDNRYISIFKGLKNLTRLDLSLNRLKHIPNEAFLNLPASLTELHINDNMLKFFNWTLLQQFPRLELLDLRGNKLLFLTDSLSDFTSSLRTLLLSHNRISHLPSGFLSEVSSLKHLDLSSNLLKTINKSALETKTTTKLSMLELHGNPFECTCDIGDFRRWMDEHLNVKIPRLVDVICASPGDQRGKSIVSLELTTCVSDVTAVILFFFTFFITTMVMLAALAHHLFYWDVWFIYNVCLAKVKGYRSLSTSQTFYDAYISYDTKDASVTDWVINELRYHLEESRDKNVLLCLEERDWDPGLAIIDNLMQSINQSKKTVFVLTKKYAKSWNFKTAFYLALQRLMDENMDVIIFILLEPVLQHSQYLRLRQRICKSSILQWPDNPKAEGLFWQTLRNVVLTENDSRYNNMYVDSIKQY
In short: (§1)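 HEK293 cells stably co-transfected with the relevant human TLR (2, 3, 4, 5, 7, 8 or 9) plus an NF-κB/AP-1-driven secreted alkaline phosphatase reporter, kept in selection medium. Cells at ~10⁵ cells/ml were exposed to graded concentrations of stimuli in 384-well format, liquid-handler assisted. Supernatant sAP was read at 620 nm with an alkaline phosphatase-specific chromogen.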

[1] = target: Toll-like receptor 2 (Homo sapiens) (UniProt O60603); experiment: Activity at human TLR2 expressed in HEK293 cells co-expressing secreted alkaline phosphatase assessed as induction of NF-kappaB/AP-1 promoter activity by measuring increase in secreted alkaline phosphatase level by spectrophotometric method; in short: as §1
Toll-like receptor 2 (Homo sapiens), sequence (O60603 whole entry): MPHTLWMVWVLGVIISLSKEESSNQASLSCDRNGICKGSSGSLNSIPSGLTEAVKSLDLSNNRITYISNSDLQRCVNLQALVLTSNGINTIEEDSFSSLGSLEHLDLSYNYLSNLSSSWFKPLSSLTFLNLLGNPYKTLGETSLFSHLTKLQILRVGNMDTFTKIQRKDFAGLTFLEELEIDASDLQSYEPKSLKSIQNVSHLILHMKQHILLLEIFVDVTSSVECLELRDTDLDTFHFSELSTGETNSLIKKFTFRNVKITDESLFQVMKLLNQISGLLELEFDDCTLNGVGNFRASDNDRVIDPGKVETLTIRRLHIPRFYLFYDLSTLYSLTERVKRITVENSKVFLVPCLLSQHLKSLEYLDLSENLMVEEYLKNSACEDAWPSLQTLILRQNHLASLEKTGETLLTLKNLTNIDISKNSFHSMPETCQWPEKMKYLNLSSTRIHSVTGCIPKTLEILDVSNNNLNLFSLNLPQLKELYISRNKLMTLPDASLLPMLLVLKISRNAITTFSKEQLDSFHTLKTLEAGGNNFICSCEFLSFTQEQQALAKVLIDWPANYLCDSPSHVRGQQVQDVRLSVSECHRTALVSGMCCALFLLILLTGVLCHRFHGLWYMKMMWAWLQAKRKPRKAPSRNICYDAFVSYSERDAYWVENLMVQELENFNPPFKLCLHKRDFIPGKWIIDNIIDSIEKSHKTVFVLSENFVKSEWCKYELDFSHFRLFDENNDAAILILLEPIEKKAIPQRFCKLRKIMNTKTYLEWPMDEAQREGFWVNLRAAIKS

[2] = target: Toll-like receptor 4 (Homo sapiens) (UniProt O00206); experiment: Activity at human TLR4 expressed in HEK293 cells co-expressing secreted alkaline phosphatase assessed as induction of NF-kappaB/AP-1 promoter activity by measuring increase in secreted alkaline phosphatase level by spectrophotometric method; in short: as §1
Toll-like receptor 4 (Homo sapiens), sequence (O00206 whole entry): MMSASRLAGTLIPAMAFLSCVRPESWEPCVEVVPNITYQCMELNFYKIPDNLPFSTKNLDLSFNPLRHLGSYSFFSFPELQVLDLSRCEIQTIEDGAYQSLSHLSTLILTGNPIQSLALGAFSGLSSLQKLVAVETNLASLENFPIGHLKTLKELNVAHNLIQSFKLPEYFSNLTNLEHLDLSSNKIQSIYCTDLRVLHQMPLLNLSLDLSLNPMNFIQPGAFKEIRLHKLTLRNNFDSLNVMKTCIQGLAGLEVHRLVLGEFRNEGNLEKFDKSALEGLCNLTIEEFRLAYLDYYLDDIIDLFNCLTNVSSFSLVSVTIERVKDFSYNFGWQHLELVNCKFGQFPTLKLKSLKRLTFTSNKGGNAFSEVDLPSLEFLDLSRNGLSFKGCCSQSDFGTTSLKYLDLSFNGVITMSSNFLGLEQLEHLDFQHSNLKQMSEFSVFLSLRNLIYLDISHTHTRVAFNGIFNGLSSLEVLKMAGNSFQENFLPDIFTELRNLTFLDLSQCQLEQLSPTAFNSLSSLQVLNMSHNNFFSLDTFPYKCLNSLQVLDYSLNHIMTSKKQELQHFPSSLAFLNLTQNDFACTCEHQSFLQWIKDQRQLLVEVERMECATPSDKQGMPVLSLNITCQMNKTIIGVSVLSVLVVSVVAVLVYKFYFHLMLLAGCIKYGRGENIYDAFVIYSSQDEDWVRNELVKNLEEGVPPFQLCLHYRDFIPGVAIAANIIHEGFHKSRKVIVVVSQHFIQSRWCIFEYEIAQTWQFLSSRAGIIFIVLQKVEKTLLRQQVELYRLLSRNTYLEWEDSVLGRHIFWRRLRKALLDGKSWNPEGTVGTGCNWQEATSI

[3] = target: Toll-like receptor 5 (Homo sapiens) (UniProt O60602); experiment: Activity at human TLR5 expressed in HEK293 cells co-expressing secreted alkaline phosphatase assessed as induction of NF-kappaB/AP-1 promoter activity by measuring increase in secreted alkaline phosphatase level by spectrophotometric method; in short: as §1
Toll-like receptor 5 (Homo sapiens), sequence (O60602 whole entry): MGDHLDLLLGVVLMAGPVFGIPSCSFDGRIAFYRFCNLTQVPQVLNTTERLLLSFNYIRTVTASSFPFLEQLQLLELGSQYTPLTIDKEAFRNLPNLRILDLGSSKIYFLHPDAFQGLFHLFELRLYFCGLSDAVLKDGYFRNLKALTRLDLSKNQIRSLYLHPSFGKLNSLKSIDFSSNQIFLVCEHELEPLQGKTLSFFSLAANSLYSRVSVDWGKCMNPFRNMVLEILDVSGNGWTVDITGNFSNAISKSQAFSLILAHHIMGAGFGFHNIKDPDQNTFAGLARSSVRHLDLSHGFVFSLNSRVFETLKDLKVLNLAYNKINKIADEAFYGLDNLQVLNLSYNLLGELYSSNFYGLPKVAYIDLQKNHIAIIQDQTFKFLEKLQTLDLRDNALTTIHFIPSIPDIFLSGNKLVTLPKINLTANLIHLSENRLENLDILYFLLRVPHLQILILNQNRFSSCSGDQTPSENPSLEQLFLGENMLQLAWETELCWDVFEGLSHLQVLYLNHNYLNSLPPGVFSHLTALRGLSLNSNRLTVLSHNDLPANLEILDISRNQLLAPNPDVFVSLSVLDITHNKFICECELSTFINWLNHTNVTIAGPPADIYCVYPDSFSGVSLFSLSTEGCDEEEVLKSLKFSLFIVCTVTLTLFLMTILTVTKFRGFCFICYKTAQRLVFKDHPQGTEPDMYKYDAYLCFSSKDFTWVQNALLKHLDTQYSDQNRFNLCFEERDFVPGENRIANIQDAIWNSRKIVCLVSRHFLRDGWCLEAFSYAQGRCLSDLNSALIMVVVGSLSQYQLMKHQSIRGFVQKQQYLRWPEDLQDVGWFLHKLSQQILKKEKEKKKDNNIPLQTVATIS

[4] = target: T2, Toll-like receptor 9 (Homo sapiens) (UniProt Q9NR96); experiment: Activity at human TLR9 expressed in HEK293 cells co-expressing secreted alkaline phosphatase assessed as induction of NF-kappaB/AP-1 promoter activity by measuring increase in secreted alkaline phosphatase level by spectrophotometric method; in short: as §1
T2 sequence (whole entry): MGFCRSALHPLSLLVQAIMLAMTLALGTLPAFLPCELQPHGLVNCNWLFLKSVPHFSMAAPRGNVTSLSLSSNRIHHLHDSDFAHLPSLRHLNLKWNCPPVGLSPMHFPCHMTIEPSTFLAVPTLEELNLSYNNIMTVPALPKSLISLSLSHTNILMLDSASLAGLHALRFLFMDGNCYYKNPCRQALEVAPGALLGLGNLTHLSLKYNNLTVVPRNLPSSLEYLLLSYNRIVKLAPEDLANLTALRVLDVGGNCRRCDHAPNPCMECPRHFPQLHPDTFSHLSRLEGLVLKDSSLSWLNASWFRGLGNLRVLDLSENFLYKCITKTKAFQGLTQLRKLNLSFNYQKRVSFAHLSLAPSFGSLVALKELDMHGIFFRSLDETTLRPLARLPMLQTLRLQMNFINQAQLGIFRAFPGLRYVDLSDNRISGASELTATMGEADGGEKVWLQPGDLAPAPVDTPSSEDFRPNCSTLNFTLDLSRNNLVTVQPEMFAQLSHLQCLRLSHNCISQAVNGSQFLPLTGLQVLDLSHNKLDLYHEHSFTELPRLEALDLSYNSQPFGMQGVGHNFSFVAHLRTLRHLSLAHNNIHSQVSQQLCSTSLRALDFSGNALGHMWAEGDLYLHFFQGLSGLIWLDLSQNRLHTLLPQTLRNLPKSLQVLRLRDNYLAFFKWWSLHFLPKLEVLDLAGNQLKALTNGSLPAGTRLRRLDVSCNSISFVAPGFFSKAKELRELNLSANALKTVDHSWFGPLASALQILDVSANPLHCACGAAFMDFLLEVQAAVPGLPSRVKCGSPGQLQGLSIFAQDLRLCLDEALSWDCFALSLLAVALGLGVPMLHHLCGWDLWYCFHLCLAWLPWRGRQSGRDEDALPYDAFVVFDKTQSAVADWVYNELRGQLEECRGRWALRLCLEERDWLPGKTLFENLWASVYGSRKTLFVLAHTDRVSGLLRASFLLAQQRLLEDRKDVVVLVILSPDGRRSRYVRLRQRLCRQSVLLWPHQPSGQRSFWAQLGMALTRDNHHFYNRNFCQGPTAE

EC50 (Toll-like receptor 8) [nM] | Activity [1] | Activity [2] | Activity [3] | Activity [4] | Structure (SMILES)
167 | inactive | inactive | inactive | inactive | CCCCNc1nc(N)nc(C)c1CCCN1CCSCC1
110 | inactive | inactive | inactive | inactive | CCCCNc1nc(N)nc(C)c1CCCN1CCCC1
857 | inactive | inactive | inactive | inactive | CCCCNc1nc(N)nc(C)c1CCCCc1ccccc1
179 | inactive | inactive | inactive | inactive | CCCCNc1nc(N)nc(C)c1CCCN1CCN(C)CC1
3790 | inactive | inactive | inactive | inactive | CCCCNc1nc(N)nc(C)c1C#CCN1CCCCC1
1220 | inactive | inactive | inactive | inactive | CCCCCc1c(C)nc(N)nc1NCCCC
1660 | inactive | inactive | inactive | inactive | CCCCNc1nc(N)nc(C)c1CC
